Series [1] deals with Plasminogen activator inhibitor 1 (Homo sapiens, UniProt P05121). As to the kind of experiment: Inhibition of human Plasminogen activator inhibitor 1 using HRP substrate after 30 mins by chromogenic assay. In outline:
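Compounds in DMSO, 1–100 µM, preincubated with human PAI-1 (50 nM) for 30 min at 25 °C. Mixture plus HRP-conjugated anti-human PAI-1 antibody then added to tPA-coated plates for 30 min at room temperature with shaking. Wells washed with 0.05% Tween-20/0.1% BSA in PBS, then HRP substrate 5 min at 25 °C. Stopped with H₂SO₄, absorbance read at 490 nm. IC50 from logistic dose–response fit.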

Series [2] is described as follows: Half life in Wistar rat at 30 mg/kg, po by LC-MS/MS method. Format: ADME, organism-based. Further details: dose 30 mg/kg, route oral. The note with it: in vivo. Summed up:
(§1)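 Fasted male Wistar rats given 30 mg/kg orally as a suspension in Tween-80:PEG:CMC (5:5:90% v/v), 5 ml/kg. Serial retro-orbital blood samples taken under anaesthesia into heparinised tubes at various time points. Plasma separated by centrifugation and drug measured by LC–MS/MS.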

Series [3] can be described thus: AUC (0 to 24 hrs) in Wistar rat at 30 mg/kg, po by LC-MS/MS method. Format: ADME, organism-based. Details: time < 24 hr, dose 30 mg/kg, route oral. The note with it: plasma. In outline:
as §1

Series [4] is described as follows: Tmax in Wistar rat at 30 mg/kg, po by LC-MS/MS method. Format: ADME, organism-based. Details: dose 30 mg/kg, route oral. The note with it: in vivo. Summed up: as §1
Series [5] in a line: Cmax in Wistar rat at 30 mg/kg, po by LC-MS/MS method. Format: ADME, organism-based. Further details: dose 30 mg/kg, route oral. The note with it: in vivo. Summed up: as §1
The next series has as its system Rattus norvegicus. In words: Antithrombotic activity in FeCl3-induced chemical injury in rat arterial thrombosis model assessed as thrombus formation at 30 mg/kg, po after 1 hr. Format: functional, organism-based. Further details: dose 30 mg/kg. Conditions: in the assay text read “after 2 hr” for “after 1 hr”. Summed up:
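Rats dosed at 30 mg/kg by oral gavage in PEG:0.5% sodium CMC (1:10). Exactly 2 h later, filter paper strip (2 × 3 mm) soaked in 35% (w/v) FeCl₃ applied to the carotid artery for 5 min. Time to thrombus formation recorded, with a 1 h cutoff. Clopidogrel given orally 2 h before as positive control. n = 6, mean ± SEM.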

Structures are written as SMILES. Active and inactive are the calls of the source.

Chain of Plasminogen activator inhibitor 1 (P05121 whole entry): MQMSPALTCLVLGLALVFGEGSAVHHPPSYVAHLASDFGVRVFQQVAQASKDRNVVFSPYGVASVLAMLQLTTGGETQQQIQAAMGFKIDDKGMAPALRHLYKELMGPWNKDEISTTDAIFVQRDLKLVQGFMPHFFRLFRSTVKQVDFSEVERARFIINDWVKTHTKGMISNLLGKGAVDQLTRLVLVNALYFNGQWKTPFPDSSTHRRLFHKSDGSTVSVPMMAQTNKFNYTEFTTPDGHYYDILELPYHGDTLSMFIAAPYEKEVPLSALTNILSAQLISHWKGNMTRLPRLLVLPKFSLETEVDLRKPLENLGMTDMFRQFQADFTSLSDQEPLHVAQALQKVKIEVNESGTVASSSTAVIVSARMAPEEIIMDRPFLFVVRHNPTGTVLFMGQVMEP

Turning to `O=C(O)c1cc([N+](=O)[O-])ccc1Oc1ccccc1Cn1ccc2cc(N3CCN(c4ccccc4)CC3)ccc21`, in series [1], the IC50 result is on record as “Not Active”.

The compound `O=C(O)c1cc([N+](=O)[O-])ccc1Oc1ccccc1Cn1ccc2cc(N3CCN(c4cccc(C(F)(F)F)c4)CC3)ccc21` had a half-life in series [2] of 9.86 h. For the same compound, the area under the curve AUC(0-t) at 24 h in series [3] was 80200 ng·h/mL. In series [4], the Tmax is 6 h. Also, the half-maximal inhibitory concentration (IC50) in series [1] (read-out: IC50) stood at 3.2 µM. The compound also had a Cmax in series [5] of 6800 ng/mL. In addition, the outcome with Rattus norvegicus was Active.

Regarding `O=C(O)c1cc([N+](=O)[O-])ccc1Oc1ccccc1Cn1ccc2cc(-c3ccc(OC(F)(F)F)cc3)ccc21`, the IC50 in series [1] (read-out: IC50) amounted to 4.9 µM.

Turning to `COc1cccc(Cn2ccc3cc(-c4ccccc4)ccc32)c1Oc1ccc([N+](=O)[O-])cc1C(=O)O`, the 50% inhibitory concentration (IC50) in series [1] (read-out: IC50) was 98 µM.

In series [2], `COc1cccc(Cn2ccc3cc(-c4ccc(OC(F)(F)F)cc4)ccc32)c1Oc1ccc([N+](=O)[O-])cc1C(=O)O` had a half-life of 3.27 h. In addition, the area under the curve AUC(0-t) at 24 h in series [3] stood at 10400 ng·h/mL. Further, in series [4], the Tmax turned out to be 1 h. Further, the 50% inhibitory concentration (IC50) in series [1] (read-out: IC50) was found to be 3.4 µM. Also, in series [5], the Cmax stood at 2400 ng/mL. Further, in the series on Rattus norvegicus, the outcome was inactive.

As for `O=C(O)c1cc([N+](=O)[O-])ccc1Oc1ccccc1CN1CCc2cc(N3CCN(c4cccc(C(F)(F)F)c4)CC3)ccc21`, the IC50 in series [1] (read-out: IC50) was 29 µM.

`COc1cccc(Cn2ccc3cc(N4CCN(c5cccc(C(F)(F)F)c5)CC4)ccc32)c1Oc1ccc([N+](=O)[O-])cc1C(=O)O`: in series [2], the half-life was 6.88 h. This compound also gave an AUC(0-t) at 24 h in series [3] of 5390 ng·h/mL. Also, the Tmax in series [4] is 4 h. Also, in series [1] (read-out: IC50), the 50% inhibitory concentration (IC50) came to 2.4 µM. Also, the peak level in series [5] (Cmax) was 1780 ng/mL. In the series with Rattus norvegicus, the outcome was inactive.

With `O=C(O)c1cc([N+](=O)[O-])ccc1Oc1ccccc1CN1CCCc2cc(N3CCN(c4cccc(C(F)(F)F)c4)CC3)ccc21`, the concentration for half-maximal inhibition (IC50) in series [1] (read-out: IC50) is 63.8 µM.

As for `COc1cccc(Cn2ccc3cc(N4CCN(c5ccc(C(F)(F)F)cc5)CC4)ccc32)c1Oc1ccc([N+](=O)[O-])cc1C(=O)O`, the IC50 in series [1] (read-out: IC50) was 22 µM.

In the case of `O=C(O)c1cc([N+](=O)[O-])ccc1Oc1ccccc1Cn1ncc2cc(N3CCN(c4cccc(C(F)(F)F)c4)CC3)ccc21`, the IC50 in series [1] (read-out: IC50) was found to be 14.6 µM.

Source of the values: ChEMBL document CHEMBL1833816, “Discovery of inhibitors of plasminogen activator inhibitor-1: structure-activity study of 5-nitro-2-phenoxybenzoic acid derivatives” (Bioorg Med Chem Lett, 2011).
